Screening results (PubChem BioAssay)
UPR CHOP act = apoptotic UPR (CHOP) activation; actives 0.34% (n = 330,000); activation, % at 10 µM; AID 449763; CHO-CHOP luciferase reporter, luminescence; percent of tunicamycin response over DMSO baseline;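 active = at 10 µM dose, activation of 40% or more, normalized to positive control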
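assay system = CHO CHOP reporter cells | amount = 500 CHO-CHOP cells per well | buffer or medium = F12 with 10% FBS | incubation = 16-18 h cell attachment, then 6 h compound exposure, 37 °C | detection = luminescence read with Steady-Glo | read-out = percent activation relative to tunicamycin control | controls = tunicamycin high control, DMSO low control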
UPR XBP1 act = activators of adaptive arm of unfolded protein response (XBP1). CHO-XBP1 luciferase reporter, IRE1-XBP1 UPR activation, luminescence; percent of tunicamycin response, DMSO as zero. activation, % at 20 µM. actives 0.33% (n = 330,000). AID 463104;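 active = versus positive control, 20 µM dose yields 30% or more activation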
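Material: CHO cell line with stable XBP1 luciferase reporter; schedule: 16-18 h cell attachment at 37 °C, then 6 h compound exposure; signal: glow luminescence from Steady-Glo reagent; medium: serum-containing F12 medium, 10% FBS; benchmarks: tunicamycin 10 µg/mL and vehicle-only wells; read-out: percent activation relative to tunicamycin reference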
CHOP inh = CHOP inhibition in unfolded protein response; inhibition, % at 10 µM; AID 2732; actives 3.8% (n = 220,000); CHO-K1 CHOP-promoter luciferase, tunicamycin-induced, 15-18 h;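 active = compounds that reduced the stress-induced luciferase reporter signal by more than about 70% of percent inhibition, limit read from the data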
p97 inhibitor = human p97 ATPase inhibition; recombinant p97 ATPase, Kinase-Glo ATP luminescence, 3 h; inhibition, % at 8 µM; actives 0.42% (n = 220,000); AID 1481; in the data active = inhibition above about 15%
Target sequence (P55072 whole entry, looked up): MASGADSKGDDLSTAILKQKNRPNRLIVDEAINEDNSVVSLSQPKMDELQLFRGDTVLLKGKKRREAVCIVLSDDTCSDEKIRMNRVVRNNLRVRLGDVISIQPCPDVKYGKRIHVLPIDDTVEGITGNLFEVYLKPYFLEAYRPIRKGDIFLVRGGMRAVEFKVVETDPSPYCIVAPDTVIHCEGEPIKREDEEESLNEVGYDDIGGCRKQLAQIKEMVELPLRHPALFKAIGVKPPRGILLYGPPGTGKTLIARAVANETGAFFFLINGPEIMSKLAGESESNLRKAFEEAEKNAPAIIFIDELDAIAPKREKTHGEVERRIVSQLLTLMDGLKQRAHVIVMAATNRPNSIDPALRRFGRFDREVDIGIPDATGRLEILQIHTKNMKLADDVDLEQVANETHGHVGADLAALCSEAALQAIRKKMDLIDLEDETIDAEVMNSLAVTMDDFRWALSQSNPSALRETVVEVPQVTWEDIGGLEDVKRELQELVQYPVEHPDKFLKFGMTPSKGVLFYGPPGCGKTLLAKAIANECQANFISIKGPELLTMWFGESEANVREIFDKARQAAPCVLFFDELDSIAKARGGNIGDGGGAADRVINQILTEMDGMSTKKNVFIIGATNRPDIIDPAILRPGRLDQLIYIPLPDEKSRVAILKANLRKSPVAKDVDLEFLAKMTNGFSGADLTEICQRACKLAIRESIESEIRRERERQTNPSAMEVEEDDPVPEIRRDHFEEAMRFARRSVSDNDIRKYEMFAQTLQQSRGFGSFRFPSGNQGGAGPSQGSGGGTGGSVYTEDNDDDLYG
M18AAP inhibitor = blocks P. falciparum M18 aspartyl aminopeptidase; recombinant PfM18AAP, H-Glu-NHMec fluorogenic cleavage; inhibition, % at 7.35 µM; actives 1.2% (n = 290,000);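 active = inhibition above the campaign mean inhibition over all tested compounds plus 3 SD, cut at about 28% in these data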
HCV NS3 hel inh = HCV NS3 helicase inhibition. NS3 helicase DNA unwinding, Cy5 molecular beacon fluorescence. inhibition, % at 10.9 µM. actives 0.56% (n = 290,000). AID 1800;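 active = inhibition above the mean of all tested compounds plus 3 SD, set per campaign, cut at about 35% in these data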
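Test system: hepatitis C virus NS3 helicase domain fragment enzyme. Also added: annealed dual-labelled DNA beacon duplex, ATP-started. Timing: 60 min unwinding reaction at 25 °C after ATP addition. Technique: Cy5 fluorescence. Measure: % inhibition of unwinding.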
Hits are given with their value; . = inactive; / = no result given. In the library only some 4.5% were active in any assay of this set; here they are far more common.

SMILES	UPR CHOP act	UPR XBP1 act	CHOP inh	p97 inhibitor	M18AAP inhibitor	HCV NS3 hel inh
O=C(NNC(=O)c1cccc(S(=O)(=O)N2CCN(c3ccccc3)CC2)c1)c1ccc(Cl)cc1	.	.	83.0	.	.	.
Cc1cc(NC(=O)CCN2C(=O)/C(=C\c3ccccc3Cl)SC2=S)no1	.	.	81	.	.	.
Cc1cc(NC(=O)C2CC(c3cccc(Br)c3)=NO2)no1 (stereo unspecified)	.	.	73	.	.	.
O=c1[nH]nc(CNc2ccc(Cl)cc2Cl)c2ccccc12	.	.	71	.	.	.
CCn1c(SCC(=O)c2ccc3c(c2)Cc2ccccc2-3)nnc1-c1ccc(N)cc1	.	.	85	.	.	.
CC(C)(C)C1CCC(=NOC(=O)c2ccc(F)cc2)CC1 (stereo unspecified)	.	.	82.2	.	.	.
CCOc1ccc2cc(C#N)c(SCC(=O)N3CCC(C)CC3)nc2c1	.	.	.	.	.	.
CC(C)COc1cccc(C(=O)Nc2ccc(S(=O)(=O)N3CCOCC3)cc2)c1	.	.	80	.	.	.
COc1ccc(-c2csc(=Nc3ccccc3)n2CCO)cc1	.	.	.	.	30	.
CC(C)CN(C(=O)CN1C(=O)NC(c2ccccc2)(c2ccccc2)C1=O)C1CCS(=O)(=O)C1 (stereo unspecified)	.	.	/	/	/	/
CN(C)/C=C1/N=C(c2ccccc2)OC1=O	.	.	.	.	.	.
Cc1c(C)c(C)c(C(=O)C2CCN(c3ccc([N+](=O)[O-])cn3)CC2)c(C)c1C	.	.	.	.	.	.
CC(=O)Nc1ccc(NC(=O)c2ccc(Cn3cc(Cl)cn3)cc2)cc1	.	.	92	.	.	.
Cc1ccc(CCc2nnc(SCC(=O)Nc3cccc(Cl)c3)n2-c2ccccc2)o1	.	.	85	.	.	.
COc1ccc(C(=O)CC(=O)c2ccccc2)cc1	.	.	/	/	/	/
CCOC(=O)C(=CNc1ccc2c(c1)nnn2-c1ccc(Cl)cc1)C(=O)OCC	.	.	79	.	.	.
CCN1C(=Nc2ccc(Cl)cc2)SC/C1=C\C(=O)OC	.	.	82	.	.	.
COc1ccccc1Nc1ccc([N+](=O)[O-])cc1N	.	.	.	.	31	.
CN(C)C(=O)CCc1ccc2c3c([nH]c2c1)[C@]1(CCC2CCCC2)[C@@H](C(=O)N2CCOCC2)C[C@H](CC(=O)NC(C)(C)C)C(=O)N1CC3	.	.	/	/	/	/
Cc1ccc(-c2nc3ccccc3o2)cc1NC(=O)c1ccc2c(c1)OCO2	.	.	87	.	.	.
Cc1cc(=O)oc(C)c1C(=O)OCC(=O)c1ccc2ccccc2c1	.	.	71	.	.	.
COCCn1c(SCC(=O)Nc2cc(C)on2)nc2ccccc2c1=O	.	.	/	/	/	/
Cc1cccc(CN(CC(=O)N/N=C/c2ccco2)S(=O)(=O)c2ccc(Cl)cc2)c1	.	.	.	.	.	.
COc1ccc(-c2c(NC(=O)c3ccco3)oc3c(C)cccc3c2=O)cc1	.	.	/	/	.	.
CC(C)(C)c1ccc(C(=O)NC(=S)N2CCCC2)cc1	.	.	/	/	.	.
SMILES	UPR CHOP act	UPR XBP1 act	CHOP inh	p97 inhibitor	M18AAP inhibitor	HCV NS3 hel inh
CCCCCCCn1ccc(=N)cc1	.	.	.	.	.	.
O=c1[nH]c(Cc2ccccn2)nc2scc(-c3ccccc3Cl)c12	.	.	.	.	.	.
O=C(Nc1cc([N+](=O)[O-])ccc1Cl)C(Sc1ccccc1)c1ccccc1 (stereo unspecified)	.	.	.	.	.	.
Cc1cc(/C=N/NC(=O)c2ccc(CN3CCOCC3)cc2)c(C)n1-c1ccccc1	.	.	.	.	.	.
CC(=O)c1ccc(S(=O)(=O)NCCCC(=O)N(C)Cc2ccc3c(c2)OCO3)cc1	.	.	/	/	/	/
c1ccc(-c2nc(-n3nc4ccccc4n3)nc3ccccc23)cc1	.	.	74	.	.	.
Cc1cc2cc(C)c(NCCNC(=O)c3cccc(F)c3)nc2cc1C	.	.	.	.	.	.
